This is an account of results in ChEMBL document CHEMBL3352348, “Detailed analysis of (-)-palmyrolide a and some synthetic derivatives as voltage-gated sodium channel antagonists” (J Nat Prod, 2014).

Tested on in the first experiment: not listed separately
Nature of the experiment: (§1) Antagonist activity against Voltage-gated sodium channel in Swiss-Webster mouse primary cerebrocortical neurons assessed as inhibition of veratridine-induced sodium influx by SBFI-AM dye based fluorescence assay. In a few lines:
(§2)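 Primary cortical neurons from E17 Swiss-Webster mouse embryos, plated at 1.5 × 10^5 cells/well and used at 7–9 days in vitro. Cells were loaded with 10 μM SBFI-AM plus 0.02% Pluronic F-127 for 1 h at 37 °C in Locke's buffer (pH 7.4), then equilibrated 15 min. Baseline was read for 60 s, then compound and/or veratridine was added. Ex 340/380 nm, em 505 nm, background-corrected 340/380 ratio. IC50 from a three-parameter logistic fit, 4–7 experiments.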
The term IC50 denotes the concentration at which inhibition is half-maximal. Take `C[C@H]1CCCC(=O)N(C)/C=C/CC[C@H](C)C(=O)O[C@H](C(C)(C)C)C1`: the 50% inhibitory concentration (IC50) was 4 µM. Regarding `CNC(=O)CCC[C@@H](C)C[C@@H](OC(=O)[C@@H](C)CCCCO)C(C)(C)C`, the IC50 was greater than 10 µM.

Consider `C[C@@H]1CCCC(=O)N(C)CCCC[C@@H](C)C(=O)O[C@@H](C(C)(C)C)C1`, for which the IC50 was 3 µM.

Consider `CNC(=O)CCC[C@@H](C)C[C@@H](OC(=O)[C@H](C)CCCC(=O)O)C(C)(C)C`, for which the IC50 is greater than 10 µM.

As to `CNC(=O)CCC[C@@H](C)C[C@@H](OC(=O)[C@H](C)CCCCO)C(C)(C)C`, the IC50 is greater than 10 µM. `C[C@@H]1CCCC(=O)N(C)/C=C/CC[C@H](C)C(=O)O[C@@H](C(C)(C)C)C1`: the IC50 is greater than 10 µM. On the same count and under the same terms, the figure for `C[C@@H]1CCCC(=O)N(C)/C=C/CC[C@@H](C)C(=O)O[C@@H](C(C)(C)C)C1` is 2.1 µM. For `C[C@@H]1CCCC(=O)N(C)CCCC[C@H](C)C(=O)O[C@@H](C(C)(C)C)C1`, the IC50 was determined as 4.5 µM. Same read-out and setting: under `C[C@@H]1CCCC(=O)N(C)/C=C/CC[C@H](C)C(=O)O[C@H](C(C)(C)C)C1` stands 21 µM; under `C[C@H](CCCC(N)=O)C[C@@H](OC(=O)[C@H](C)CC/C=C/I)C(C)(C)C`, greater than 10 µM.

With `C[C@H]1CCCC(=O)N(C)/C=C/CC[C@@H](C)C(=O)O[C@H](C(C)(C)C)C1`, the IC50 was greater than 10 µM. On the same count and under the same terms, under `C[C@@H]1CCCC(=O)N(C)/C=C/CC[C@@H](C)C(=O)O[C@H](C(C)(C)C)C1` stands 19.1 µM.

Another experiment is filed under the species Mus musculus. Described as §1. Summed up:
as §2
Turning to `C[C@H]1CCCC(=O)N(C)/C=C/CC[C@H](C)C(=O)O[C@H](C(C)(C)C)C1`, the inhibition result is “Dose-dependent effect”. For `C[C@@H]1CCCC(=O)N(C)/C=C/CC[C@@H](C)C(=O)O[C@@H](C(C)(C)C)C1`, the inhibition result is “Dose-dependent effect”.
